Measurements published in PMC8207330 (Leukemia research, 2017).
“And” between values parts separate entries of the source, which are not always exact repeats. Identical values can stand only once. Like-named read-outs stand apart in the source and are kept apart here.

Experiments:
[1] = Pharmacokinetics in patients; assay type: in vivo, human
[2] = test system: patients with JAK2^V617F-positive myelofibrosis, essential thrombocythemia, or polycythemia vera; experiment: Clinical efficacy; assay type: in vivo, human
Outline: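 Multicentre, nonrandomised, open-label phase 1 of the oral test compound given once daily in 28-day cycles. 3 + 3 escalation through 30, 60, 120, 240 and 200 mg. A 120 mg lead-in for 14–28 days was followed by 200 or 300 mg, and 120 mg was used for dose confirmation. Response was scored by IWG clinical-improvement criteria, or European LeukemiaNet criteria for PV/ET, with duration counted in cycles. Analysis was descriptive.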

[3] = test system: patients with JAK2^V617F-positive myelofibrosis, essential thrombocythemia, or polycythemia vera; assay type: in vivo
[4] = cohort 6, 120 mg (Cycle 1a), N = 8
[5] = cohort 6, 200 mg (Cycle 1b), N = 7
[6] = cohort 7, 120 mg (Cycle 1a), N = 6
[7] = cohort 7, 300 mg (Cycle 1b), N = 5
[8] = cohort L (withdrawn in lead-in phase), 120 mg, N = 1
[9] = cycle 1, cohort 1, 30 mg, N = 3
[10] = cycle 1, cohort 2, 60 mg, N = 3
[11] = cycle 1, cohort 3, 120 mg, N = 10
[12] = cycle 1, cohort 4, 240 mg, N = 3
[13] = cycle 1, cohort 5, 200 mg, N = 3

Cc1cc(Nc2cc(CN3CCOCC3)c3nc(C)c(Cc4ccc(Cl)cc4F)n3n2)n[nH]1 [gandotinib]
0 n (%): DLT: Hyperkalemia [3, 4] | DLT: Hyperuricemia [3, 4] | DLT: Renal failure acute [3, 4] | DLT: Hyperkalemia [3, 5] | DLT: Hyperuricemia [3, 5] | DLT: Renal failure acute [3, 5] | DLT: Blood creatinine increased [3, 6] | DLT: Hyperkalemia [3, 6] | DLT: Hyperuricemia [3, 6] | DLT: Renal failure acute [3, 6] | Patients with DLT [3, 6] | DLT: Hyperkalemia [3, 7] | DLT: Hyperuricemia [3, 7] | DLT: Blood creatinine increased [3, 8] | DLT: Hyperkalemia [3, 8] | DLT: Hyperuricemia [3, 8] | DLT: Renal failure acute [3, 8] | Patients with DLT [3, 8] | DLT: Blood creatinine increased [3, 9] | DLT: Hyperkalemia [3, 9] | DLT: Hyperuricemia [3, 9] | DLT: Renal failure acute [3, 9] | Patients with DLT [3, 9] | DLT: Blood creatinine increased [3, 10] | DLT: Hyperkalemia [3, 10] | DLT: Hyperuricemia [3, 10] | DLT: Renal failure acute [3, 10] | Patients with DLT [3, 10] | DLT: Blood creatinine increased [3, 11] | DLT: Hyperkalemia [3, 11] | DLT: Hyperuricemia [3, 11] | DLT: Renal failure acute [3, 11] | Patients with DLT [3, 11] | DLT: Blood creatinine increased [3, 12] | DLT: Hyperkalemia [3, 12] | DLT: Renal failure acute [3, 12] | DLT: Renal failure acute [3, 13]
6 (15.8) n%: Patients with ≥ 1 SAE possibly related to study drug ([3]; Grade 3 and above, Total)
5 of 36: JAK2^V617F allele burden reduction of ≥50% at any time ([2]; across all cohorts)
2 (5.3) MF n%: SAE possibly related: Hyperuricemia ([3]; Total (N = 38), MF)
2 (40.0) n (%): Patients with DLT [3, 7]
80.7 L/h: apparent clearance (CL/F) ([1]; mean value, CV of 68)
3 (42.9) n (%): DLT: Blood creatinine increased [3, 5] | Patients with DLT [3, 5]
1 (20.0) n (%): DLT: Blood creatinine increased [3, 7] | DLT: Renal failure acute [3, 7]
5 (13.5) n (%): DLT: Blood creatinine increased ([3]; cycle 1, Total, N = 37)
1 (33.3) n (%): DLT: Hyperuricemia [3, 12] | Patients with DLT [3, 12] | DLT: Blood creatinine increased [3, 13] | DLT: Hyperkalemia [3, 13] | DLT: Hyperuricemia [3, 13]
No DLTs: DLTs observed ([3]; first 3 tested doses (30, 60, 120 mg))
3 DLTs: DLTs observed ([3]; 200 mg)
One: partial response ([2]; ET (1 patient enrolled))
4 patients: treatment discontinuation due to renal failure ([3]; most frequent adverse event resulting in discontinuation)
682 L: Vd/F ([1]; human, plasma, oral)
0 (0.0) n%: SAE possibly related: Hyperkalemia ([3]; 200 mg (N = 15))
4 h: time at which maximum plasma concentration (Cmax) was reached ([1]; on average, after single and multiple doses)
42.1%: TEAE: nausea ([3]; 16 of 38 patients, majority grade 1)
9 (24.3) n (%): Patients with DLT ([3]; cycle 1, Total, N = 37)
1 (2.6) n%: SAE possibly related: Anemia ([3]; Grade 3 and above, Total) | SAE possibly related: Blood creatinine increased ([3]; Grade 3 and above, Total)
5 (13.2) MF n%: SAE possibly related: Blood creatinine increased ([3]; Total (N = 38), MF)
55.3%: TEAE: diarrhea ([3]; 21 of 38 patients, majority grade 1)
3 patients: no clinic-hematologic response ([2]; of the 6 patients with PV) | clinic-hematologic partial response ([2]; of the 6 patients with PV (2 in cohort 6, 1 in cohort 7))
1 (20.0) n%: Patients with ≥ 1 SAE possibly related to study drug ([3]; 300 mg (N = 5)) | SAE possibly related: Renal failure, acute ([3]; 300 mg (N = 5))
0 n%: Patients with ≥ 1 SAE possibly related to study drug ([3]; 30 mg (N = 3)) | SAE possibly related: Anemia ([3]; 30 mg (N = 3)) | SAE possibly related: Blood creatinine increased ([3]; 30 mg (N = 3)) | SAE possibly related: Hyperkalemia ([3]; 30 mg (N = 3)) | SAE possibly related: Hyperuricemia ([3]; 30 mg (N = 3)) | SAE possibly related: Renal failure, acute ([3]; 30 mg (N = 3)) | Patients with ≥ 1 SAE possibly related to study drug ([3]; 60 mg (N = 7)) | SAE possibly related: Anemia ([3]; 60 mg (N = 7)) | SAE possibly related: Blood creatinine increased ([3]; 60 mg (N = 7)) | SAE possibly related: Hyperkalemia ([3]; 60 mg (N = 7)) | SAE possibly related: Hyperuricemia ([3]; 60 mg (N = 7)) | SAE possibly related: Renal failure, acute ([3]; 60 mg (N = 7)) | Patients with ≥ 1 SAE possibly related to study drug ([3]; 120 mg (N = 34)) | SAE possibly related: Anemia ([3]; 120 mg (N = 34)) | SAE possibly related: Blood creatinine increased ([3]; 120 mg (N = 34)) | SAE possibly related: Hyperkalemia ([3]; 120 mg (N = 34)) | SAE possibly related: Hyperuricemia ([3]; 120 mg (N = 34)) | SAE possibly related: Renal failure, acute ([3]; 120 mg (N = 34)) | SAE possibly related: Anemia ([3]; 240 mg (N = 3)) | SAE possibly related: Hyperkalemia ([3]; 240 mg (N = 3)) | SAE possibly related: Hyperuricemia ([3]; 240 mg (N = 3)) | SAE possibly related: Renal failure, acute ([3]; 240 mg (N = 3)) | SAE possibly related: Anemia ([3]; 300 mg (N = 5)) | SAE possibly related: Blood creatinine increased ([3]; 300 mg (N = 5)) | SAE possibly related: Hyperkalemia ([3]; 300 mg (N = 5)) | SAE possibly related: Hyperuricemia ([3]; 300 mg (N = 5)) | SAE possibly related: Hyperkalemia ([3]; Grade 3 and above, Total) | SAE possibly related: Anemia ([3]; Grade 4 and above, Total) | SAE possibly related: Blood creatinine increased ([3]; Grade 4 and above, Total) | SAE possibly related: Hyperkalemia ([3]; Grade 4 and above, Total) | SAE possibly related: Renal failure, acute ([3]; Grade 4 and above, Total)
20/32 and 20 of 32: palpable spleen length reduction of ≥ 50% at any time during therapy ([2]; across all cohorts)
2 (5.4) n (%): DLT: Hyperuricemia ([3]; cycle 1, Total, N = 37)
1 (2.7) n (%): DLT: Hyperkalemia ([3]; cycle 1, Total, N = 37) | DLT: Renal failure acute ([3]; cycle 1, Total, N = 37)
2 (5.3) n%: SAE possibly related: Hyperuricemia ([3]; Grade 3 and above, Total) | SAE possibly related: Renal failure, acute ([3]; Grade 3 and above, Total) | Patients with ≥ 1 SAE possibly related to study drug ([3]; Grade 4 and above, Total) | SAE possibly related: Hyperuricemia ([3]; Grade 4 and above, Total)
3 (100) n (%): Patients with DLT [3, 13]
3 (20.0) n%: SAE possibly related: Blood creatinine increased ([3]; 200 mg (N = 15))
1 (33.3) n%: Patients with ≥ 1 SAE possibly related to study drug ([3]; 240 mg (N = 3)) | SAE possibly related: Blood creatinine increased ([3]; 240 mg (N = 3))
4 (26.7) n%: Patients with ≥ 1 SAE possibly related to study drug ([3]; 200 mg (N = 15))
~6 h: half-life ([1]; human, plasma, oral)
1 (2.6) MF n%: SAE possibly related: Anemia ([3]; Total (N = 38), MF) | SAE possibly related: Hyperkalemia ([3]; Total (N = 38), MF)
1 (6.7) n%: SAE possibly related: Anemia ([3]; 200 mg (N = 15)) | SAE possibly related: Hyperuricemia ([3]; 200 mg (N = 15)) | SAE possibly related: Renal failure, acute ([3]; 200 mg (N = 15))
3–16 cycles: duration of clinic-hematologic partial response ([2]; PV patients)
4 (10.5) [2 MF, 1 ET, 1 PV] n%: SAE possibly related: Renal failure, acute ([3]; Total (N = 38), 2 MF, 1 ET, 1 PV)
3 (37.5) n (%): DLT: Blood creatinine increased [3, 4] | Patients with DLT [3, 4]
